Sampled rows, rich in hits. Any-hit rate of the full collection: about 3.8%.
MPTP block – mitochondrial permeability transition pore inhibitors, primary screen, biochemical, isolated mouse mitochondria, absorbance. inhibition, % at 10 µM. Ca2+ swelling absorbance, 30 min. 360,000 compounds, 1.4% hits. AID 602449, 2012;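 active = inhibition of 50% or more, scaled per plate between neutral and stimulator controls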;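 note: 0% = DMSO wells given calcium and 100% = 1 mM EGTA wells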
GPR7 antagonist – GPR7 receptor antagonists, primary screen, cell-based, fluorescence, single concentration | Neuropeptides B/W receptor type 1 (Homo sapiens), P48145 | inhibition, % at 4.4 µM | GPR7-expressing cells, fluorescence antagonist assay | 290,000 compounds, 1.1% hits | AID 1861, 2009; in the data active = inhibition above about 16%, passing the limit was not always enough;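 note: cells stimulated with the agonist NPW; 0% = agonist with vehicle and 100% = vehicle without agonist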
OX1R antag-1 – antagonists of human orexin 1 receptor (OX1R); AID 485270, 2010; 330,000 compounds, 1.8% hits; Orexin/Hypocretin receptor type 1 (Homo sapiens), O43613; inhibition, % at 6.6 µM; OX1R-expressing cells, FRET antagonist read-out; in the data active = inhibition mostly above about 38%, no sharp cut-off; inactive = mostly below about 40%;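 note: 0% = agonist challenge alone and 100% = reference antagonist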
Target sequence (O43613 whole entry, looked up): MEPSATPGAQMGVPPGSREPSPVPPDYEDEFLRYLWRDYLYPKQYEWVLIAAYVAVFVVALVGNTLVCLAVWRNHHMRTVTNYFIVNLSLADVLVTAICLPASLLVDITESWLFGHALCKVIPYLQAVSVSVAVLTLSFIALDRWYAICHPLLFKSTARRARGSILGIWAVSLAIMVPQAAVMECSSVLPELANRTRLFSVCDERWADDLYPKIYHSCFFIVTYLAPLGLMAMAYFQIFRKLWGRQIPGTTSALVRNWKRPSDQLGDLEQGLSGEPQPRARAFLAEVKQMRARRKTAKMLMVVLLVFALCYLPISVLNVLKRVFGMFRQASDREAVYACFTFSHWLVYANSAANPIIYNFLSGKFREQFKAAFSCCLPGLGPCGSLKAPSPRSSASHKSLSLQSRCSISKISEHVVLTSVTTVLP
CHO parental Ca – ATP-evoked calcium signal inhibitors, parental CHO, primary screen, counter-screen for OX1R antagonist project, cell-based, fluorescence, Fluo-8 calcium dye; parental CHO-K1, ATP-induced calcium, Fluo-8 fluorescence; inhibition, % at 5.6 µM; 330,000 compounds, 0.63% hits;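 active = inhibition above that plate's mean sample inhibition plus 3 SD, cut at about 26% in these data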;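 note: 0% = ATP-challenged DMSO wells and 100% = DMSO wells without ATP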
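Test system: untransfected parental CHO cell line. Compound: one dose, 5.6 µM nominal. Detection: intracellular calcium via Fluo-8 no-wash fluorescent dye. Measure: % inhibition. Benchmarks: ATP-challenged DMSO wells low, unchallenged DMSO wells high.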
OX1R antag-2 – OX1R (HCRTR1) antagonists, primary screen, fluorescence, CHO/OX1R cells, Fluo-8 calcium, orexin A; AID 434989, 2010; Fluo-8 calcium fluorescence; Orexin/Hypocretin receptor type 1 (Homo sapiens), O43613; 330,000 compounds, 0.43% hits; inhibition, % at 5 µM;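 active = inhibition above its plate's threshold, mean inhibition of all tested compounds on the plate plus 3 SD, cut at about 37% in these data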;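 note: 0% = orexin A challenge wells and 100% = SB-334867-A antagonist wells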
GPR7 antag conf – GPR7 receptor antagonists, confirmation, cell-based, fluorescence, single concentration; shares compounds with GPR7 antagonist; GPR7-expressing cells, calcium fluorescence antagonist mode; inhibition, % at 4.4 µM; 2,400 compounds, 52% hits; AID 1952, 2009; in the data active = inhibition above about 24%;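 note: stimulated with the GPR7 agonist NPW; 0% = agonist plus vehicle and 100% = vehicle alone without agonist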
MCHR1 antagonist – MCHR1 antagonists in cells, counter-screen for GPR7 antagonist project, cell-based, fluorescence, human; shares compounds with GPR7 antagonist; MCHR1-expressing cells, fluorescence antagonist assay; inhibition, % at 4.4 µM; 2,400 compounds, 62% hits; in the data active = inhibition above about 22%;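 note: 0% = vehicle with agonist and 100% = vehicle without agonist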
Active calls of the source: *; · = no result shown.

SMILES	MPTP block	GPR7 antagonist	OX1R antag-1	CHO parental Ca	OX1R antag-2	GPR7 antag conf	MCHR1 antagonist
CCOC(=O)C(=O)Nc1ccc(OC)c(Cl)c1	-2	-10	15	-1	4	·	·
CCC(C(=O)Nc1ccc(C)cc1)c1ccccc1 (configuration not stated)	-1	-11	29	-8	-5	·	·
Cn1c(SCc2ccc(Cl)cc2Cl)nc(C(F)(F)F)cc1=O	0	-9	7	7	3	·	·
COc1cc(C#N)c(NC(=S)N2CCOCC2)cc1OC	·	-3	12	12	-8	·	·
CCOC(=O)c1ccc(N2CCCCC2)c(NS(=O)(=O)c2ccc(C)cc2)c1	2	25*	5	-5	-31	15	62*
CCc1ccc([C@@H]2C[C@H]3CN(Cc4ccccc4OC)C(=O)[C@]34CCCN24)cc1	1	24*	10	-18	-23	3	-1
Cc1cccc(C)c1N(CC(O)Cn1c2ccccc2c2ccccc21)S(C)(=O)=O (configuration not stated)	1	29*	32	-9	13	37*	36*
CCCC(=O)NNc1c2ccccc2nc2ccccc12	1	-7	5	-15	-8	·	·
Cc1ccc([N+](=O)[O-])cc1NC(=O)Nc1cccc(F)c1	16	40*	·	·	·	63*	65*
O=C(Nc1cccc2ccccc12)c1ccc([N+](=O)[O-])cc1	0	42*	36	-4	-6	6	18
COc1cccc(C(=O)Nc2ccc(C(=O)c3ccncc3)cc2)c1	-1	23*	20	8	13	23	47*
O=C(NCc1ccccn1)c1ccc([N+](=O)[O-])cc1	1	3	31	-6	-14	·	·
NCC(c1ccc(Cl)cc1Cl)c1c[nH]c2ccccc12 (configuration not stated)	1	51*	-7	9	-5	61*	69*
CC1(CCc2ccc3c(c2)OCO3)NCCc2c1[nH]c1ccccc21 (configuration not stated)	0	60*	6	13	-4	39*	45*
Cc1ccccc1OCC(O)CNC1CCC(NCC(O)COc2ccccc2C)CC1 (configuration not stated)	4	77*	-16	16	-18	83*	80*
COc1cc2ccccc2cc1C(=O)OCC(=O)N1CCOCC1	-3	-11	25	3	-15	·	·
CCC(=O)Nc1ccc(N2CCN(C(=O)c3ccccc3C)CC2)cc1	-1	-4	0	-1	-7	·	·
CC1CCCC(NC(=O)C2c3ccccc3C(=O)N2Cc2cccs2)C1C (configuration not stated)	0	40*	16	-22	-27	28*	24*
O=C(COC(=O)CCc1c[nH]c2ccccc12)Nc1ccc([N+](=O)[O-])cc1	1	26*	30	-3	-8	49*	41*
COc1cc2c(cc1NC(=O)COc1ccccc1OC)oc1ccccc12	0	-12	-2	-2	-4	·	·
O=C(c1cc(F)ccc1F)C1CCCN(Cc2cccn2-c2ccccn2)C1 (configuration not stated)	4	37*	20	-13	-34	20	24*
Cc1sc2ncnc(N3CCC(C(=O)Nc4nc(-c5cccs5)cs4)CC3)c2c1C	0	·	16	-18	-34	·	·
O=C1NC(=S)SC1=Cc1cccs1	43	·	·	·	·	·	·
Cc1ccc(-c2ccc(C3C(C#N)=C(N)Oc4n[nH]c(C)c43)o2)cc1 (configuration not stated)	7	26*	18	-6	8	49*	72*

Screening data from PubChem.
